Entries after “also recorded” stand apart in the source; their conditions may differ. Structures can show the parent of a compound that is named as a salt.
Experiments:
full NCI 60 cell panel = test: NCI 60 five-concentration screen, mean graph midpoint of all cell lines; assay type: cell-based; details: Homo sapiens, 48 h; for GI50: read-out: GI50 MG-MID (mean GI50); for IC (TGI): read-out: TGI MG-MID
HT-29 colon cancer cells [1] = test: Cell viability by trypan blue exclusion; assay type: cell-based, Human; details: HT-29 cells, 24 h, 100 or 500 nM tested
Summary of the method: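 HT-29 cells in RPMI 1640/10% FBS/2 mM L-glutamine were plated at 2×10^4 cells/cm2. They were treated in triplicate for 24 h with 100 or 500 nM test compound (0.01% DMSO final; DMSO-only controls). Viable cells were counted by trypan blue exclusion. Values are means ± s.e.m. of three determinations.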

p38MAPK(Thr180/Tyr182) = test: Kinase phosphorylation by Western blotting: p38MAPK; assay type: cell-based, Human; details: HeLa cells, 1 μM, 3 h
Summary of the method: (§1)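 HeLa cells in RPMI 1640/10% FBS/2 mM L-glutamine were exposed to 1 μM test compound for 3 h (0.01% DMSO). Lysates were cleared at 15,000 × g for 15 min and boiled 4 min, and 80 μg protein was run on SDS-PAGE. Proteins were blotted to nitrocellulose and probed with antibodies to total and phosphorylated kinase, then a peroxidase anti-rabbit IgG (1 h). Bands were detected by ECL chemiluminescence.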

HT-29 colon cancer cells [2] = test: Mitochondrial membrane potential with DiOC6; assay type: cell-based, Human; details: HT-29 cells, 500 nM, 24 h
Summary of the method: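 After 24 h in 500 nM test compound (0.01% DMSO; DMSO controls), HT-29 cells at 1×10^6 cells/mL were stained with 4 nM DiOC6 for 40 min at 37 °C in the dark. Cells were counterstained with PI at 5 μg/mL to exclude dead cells. Green fluorescence was read by flow cytometry with logarithmic amplification; one experiment representative of three to five.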

HT-29 colon cancer cells [3] = test: Cell cycle distribution by flow cytometry; assay type: cell-based, Human; details: HT-29 cells, 24 h
Summary of the method: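 HT-29 cells grown in RPMI 1640 with 10% FBS and 2 mM L-glutamine (37 °C, 5% CO2). Test compound was added from a 10 mmol/L DMSO stock (0.01% DMSO final; DMSO-only controls) for 24 h. Cells were fixed in 70% ethanol at −20 °C for ≥12 h, treated with RNase A (10 μg/mL, 37 °C, 30 min) and stained with PI (50 μg/mL). DNA content was read by flow cytometry; one experiment representative of three.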

JNK(Thr183/Tyr185) = test: Kinase phosphorylation by Western blotting: JNK; assay type: cell-based, Human; details: HeLa cells, 1 μM, 3 h
Summary of the method: as §1

mTOR(Ser2448) = test: Kinase phosphorylation by Western blotting: mTOR; assay type: cell-based, Human; details: HeLa cells, 1 μM, 3 h
Summary of the method: as §1

[4] = system: caspase proteases (DEVDase activity); test: DEVDase; assay type: cell-based, Human; details: HT-29 cells, 500 nM, 48 h
Summary of the method: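 HT-29 cells in RPMI 1640/10% FBS were exposed to 500 nM test compound for 48 h, with 0.01% DMSO and DMSO-only controls. DEVD-hydrolysing caspase (DEVDase) activity was measured fluorometrically in cell extracts. Values are means ± s.e.m. of four determinations.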

HT-29 colon cancer cells [5] = test: Intracellular ROS content with DHE; assay type: cell-based, Human; details: HT-29 cells, 500 nM, 24 h
Summary of the method: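 HT-29 cells were treated with 500 nM test compound for 24 h (0.01% DMSO; DMSO controls). They were then loaded with 5 μM dihydroethidium (from 10 mM DMSO stock) for 30 min at 37 °C to detect superoxide. Red fluorescence was read by flow cytometry with logarithmic amplification; one experiment representative of three to five.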

Bax = Bax expression and translocation by confocal microscopy; assay type: cell-based, Human; details: HT-29 cells, 500 nM, 24 h
AMPK(Thr172) = test: Kinase phosphorylation by Western blotting: AMPK; assay type: cell-based, Human; details: HeLa cells, 1 μM, 3 h
Summary of the method: as §1

ERK1/2(Thr202/Tyr204) = test: Kinase phosphorylation by Western blotting: ERK1/2; assay type: cell-based, Human; details: HeLa cells, 1 μM, 3 h
Summary of the method: as §1

Akt(Ser473) = test: Kinase phosphorylation by Western blotting: Akt; assay type: cell-based, Human; details: HeLa cells, 1 μM, 3 h
Summary of the method: as §1

Renal = test: NCI 60 five-concentration screen, renal subpanel; assay type: cell-based; details: Homo sapiens, 48 h, read-out: TGI Renal
CNS = test: cells; assay type: cell-based; details: Homo sapiens, 48 h, read-out: TGI CNS
Leukemia = test: cells; assay type: cell-based; details: Homo sapiens, 48 h, read-out: TGI Leukemia
tubulin = tubulin (Bos taurus, UniProt Q6B856); test: Tubulin assembly assay; assay type: biochemical, Bovine; details: 10 μM tubulin, 20 min incubation at 30 °C
Sequence of tubulin (Q6B856 whole entry): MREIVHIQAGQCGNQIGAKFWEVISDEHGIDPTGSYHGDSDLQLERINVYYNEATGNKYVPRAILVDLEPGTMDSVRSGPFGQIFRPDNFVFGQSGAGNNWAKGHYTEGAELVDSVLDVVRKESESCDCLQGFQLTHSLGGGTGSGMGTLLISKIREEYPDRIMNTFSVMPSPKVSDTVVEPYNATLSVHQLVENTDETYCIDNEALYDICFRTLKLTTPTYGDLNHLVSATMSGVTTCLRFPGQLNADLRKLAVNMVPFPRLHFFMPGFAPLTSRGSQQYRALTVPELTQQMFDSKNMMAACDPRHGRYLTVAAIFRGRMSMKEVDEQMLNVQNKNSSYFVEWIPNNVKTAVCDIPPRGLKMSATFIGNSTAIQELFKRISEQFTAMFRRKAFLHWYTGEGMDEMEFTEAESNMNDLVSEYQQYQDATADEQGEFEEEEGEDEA
Sequence of tubulin (P81947 whole entry partner): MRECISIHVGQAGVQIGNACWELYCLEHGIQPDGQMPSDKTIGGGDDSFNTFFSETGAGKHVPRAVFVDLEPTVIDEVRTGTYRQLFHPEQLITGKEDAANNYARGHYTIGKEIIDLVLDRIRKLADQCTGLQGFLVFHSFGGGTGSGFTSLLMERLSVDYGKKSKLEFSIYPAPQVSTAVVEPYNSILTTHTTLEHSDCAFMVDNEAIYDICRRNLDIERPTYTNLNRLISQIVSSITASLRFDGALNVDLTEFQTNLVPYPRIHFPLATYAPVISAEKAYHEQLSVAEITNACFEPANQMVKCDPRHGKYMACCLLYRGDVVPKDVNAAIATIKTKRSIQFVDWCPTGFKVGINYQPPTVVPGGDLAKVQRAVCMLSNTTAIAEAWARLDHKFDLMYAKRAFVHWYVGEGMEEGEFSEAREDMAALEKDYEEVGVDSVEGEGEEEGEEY

Ovarian = test: NCI 60 five-concentration screen, ovarian subpanel; assay type: cell-based; details: Homo sapiens, 48 h, read-out: TGI Ovarian
Breast = test: NCI 60 five-concentration screen, breast subpanel; assay type: cell-based; details: Homo sapiens, 48 h, read-out: TGI Breast
Colon = test: NCI 60 five-concentration screen, colon subpanel; assay type: cell-based; details: Homo sapiens, 48 h, read-out: GI50 Colon
NSCLC = test: NCI 60 five-concentration screen, NSCLC subpanel; assay type: cell-based; details: Homo sapiens, 48 h, read-out: TGI NSCLC
Melanoma = test: NCI 60 five-concentration screen, melanoma subpanel; assay type: cell-based; details: Homo sapiens, 48 h, read-out: TGI Melanoma
Prostate = test: cells; assay type: cell-based; details: Homo sapiens, 48 h, read-out: TGI Prostate

Cc1cn2c(/C=C3/C(=O)Nc4cc(Cl)ccc43)c(C)nc2s1 [Compound 4]
GI50 (full NCI 60 cell panel): 2 µM | IC (TGI) (full NCI 60 cell panel): 51.3 µM

Cc1cn2c(/C=C3/C(=O)Nc4c3ccc3ccccc43)c(C)nc2s1 [Compound 5]
concentration that triggered cell death (reduction in cell viability) (HT-29 colon cancer cells [1]): 500 nM | p38MAPK(Thr180/Tyr182) phosphorylation/activation (p38MAPK(Thr180/Tyr182)): did not significantly influence | mitochondrial membrane potential (ΔΨm) (HT-29 colon cancer cells [2]): marked disruption of ΔΨm | concentration that induced accumulation of cells in the G2/M phase (HT-29 colon cancer cells [3]): 500 nM | JNK(Thr183/Tyr185) phosphorylation/activation (JNK(Thr183/Tyr185)): did not significantly influence | mTOR(Ser2448) phosphorylation (mTOR(Ser2448)): did not significantly influence | activity of effector caspases (DEVDase activity) [4]: significantly increased | IC (TGI) (full NCI 60 cell panel): 19.9 µM | superoxide formation (intracellular ROS content) (HT-29 colon cancer cells [5]): marked increase in superoxide formation | cellular content of Bax (Bax): significant increase in the cellular content of Bax | AMPK(Thr172) phosphorylation (AMPK(Thr172)): did not significantly influence | ERK1/2(Thr202/Tyr204) phosphorylation/activation (ERK1/2(Thr202/Tyr204)): did not significantly influence | Akt(Ser473) phosphorylation (Akt(Ser473)): did not significantly influence

Cc1nn2c(/C=C3/C(=O)Nc4ccc(F)cc43)c(C)nc2s1 [Compound 7]
IC (TGI) (Renal): 91.2 µM | GI50 (full NCI 60 cell panel): 15.1 µM | IC (TGI) (full NCI 60 cell panel): 91.2 µM

Cc1nn2c(/C=C3/C(=O)Nc4c3ccc3ccccc43)c(C)nc2s1 [Compound 9]
IC (TGI) (CNS): 4.9 µM | GI50 (full NCI 60 cell panel): 0.5 µM | IC (TGI) (full NCI 60 cell panel): 8.51 µM

Cc1ccc(-c2nc3sc(C)cn3c2/C=C2/C(=O)Nc3cc(C)c(O)cc32)cc1 [Compound 11]
IC (TGI) (Leukemia): 83.2 µM | GI50 (full NCI 60 cell panel): 22.9 µM | IC (TGI) (full NCI 60 cell panel): 83.2 µM

Cc1ccc(-c2nc3sc(C)cn3c2/C=C2/C(=O)N(C)c3ccccc32)cc1 [Compound 12]
GI50 (full NCI 60 cell panel): 16.6 µM | IC (TGI) (full NCI 60 cell panel): 83.2 µM

COc1ccc2c(c1)/C(=C\c1c(-c3ccc(C)cc3)nc3sc(C)cn13)C(=O)N2C [Compound 13]
GI50 (full NCI 60 cell panel): 13.8 µM

COc1ccc2c(c1)/C(=C\c1c(-c3ccc(Cl)cc3)nc3sc(C)nn13)C(=O)N2 [Compound 16]
GI50 (full NCI 60 cell panel): 93.3 µM

Cc1nn2c(/C=C3/C(=O)Nc4ccc(F)cc43)c(-c3ccc(Cl)cc3)nc2s1 [Compound 17]
GI50 (full NCI 60 cell panel): 37.1 µM | IC (TGI) (full NCI 60 cell panel): 93.3 µM

COc1cc(-c2nc3sc(C)cn3c2/C=C2/C(=O)Nc3ccccc32)c(Br)c(OC)c1OC [Compound 24]
GI50 (full NCI 60 cell panel): 28.8 µM | IC (TGI) (full NCI 60 cell panel): 77.6 µM

O=C1Nc2ccccc2/C1=C\c1c(-c2ccccn2)nc2sccn12 [Compound 28]
GI50 (full NCI 60 cell panel): 1.15 µM | IC (TGI) (full NCI 60 cell panel): 50.1 µM

O=C1Nc2ccc(Cl)cc2C1=Cc1c(-c2ccccn2)nc2sccn12 [Compound 29]
Inhibition of tubulin assembly IC50 (μM) ± SD (tubulin): an IC50 could not be obtained | GI50 (full NCI 60 cell panel): 0.83 µM

O=C1Nc2cc(Cl)ccc2C1=Cc1c(-c2ccccn2)nc2sccn12 [Compound 30]
GI50 (full NCI 60 cell panel): 0.18 µM | IC (TGI) (full NCI 60 cell panel): 14.1 µM

COc1ccc2c(c1)/C(=C\c1c(-c3ccccn3)nc3sccn13)C(=O)N2 [Compound 31]
concentration that triggered cell death (reduction in cell viability) (HT-29 colon cancer cells [1]): 100 nM | p38MAPK(Thr180/Tyr182) phosphorylation/activation (p38MAPK(Thr180/Tyr182)): slightly decreased | concentration that induced accumulation of cells in the G2/M phase (HT-29 colon cancer cells [3]): 100 nM | JNK(Thr183/Tyr185) phosphorylation/activation (JNK(Thr183/Tyr185)): slightly decreased | mTOR(Ser2448) phosphorylation (mTOR(Ser2448)): no significant effect | activity of effector caspases (DEVDase activity) [4]: significantly increased | IC (TGI) (Leukemia): 0.58 µM | IC (TGI) (full NCI 60 cell panel): 3.39 µM | AMPK(Thr172) phosphorylation (AMPK(Thr172)): only slightly inhibited | ERK1/2(Thr202/Tyr204) phosphorylation/activation (ERK1/2(Thr202/Tyr204)): slightly decreased | Akt(Ser473) phosphorylation (Akt(Ser473)): strongly reduced; also recorded: selectively and strongly inhibited

COc1nc2sccn2c1/C=C1/C(=O)Nc2ccccc21 [Compound 33]
GI50 (full NCI 60 cell panel): 0.39 µM | IC (TGI) (full NCI 60 cell panel): 22.9 µM

COc1nc2sccn2c1/C=C1/C(=O)Nc2cccc(Cl)c21 [Compound 34]
IC (TGI) (full NCI 60 cell panel): 57.5 µM

COc1nc2sccn2c1/C=C1/C(=O)Nc2ccc(Cl)cc21 [Compound 35]
GI50 (full NCI 60 cell panel): 2.82 µM | IC (TGI) (full NCI 60 cell panel): 55 µM

COc1nc2sccn2c1/C=C1/C(=O)Nc2cc(Cl)ccc21 [Compound 36]
GI50 (full NCI 60 cell panel): 0.44 µM | IC (TGI) (full NCI 60 cell panel): 31.6 µM

COc1nc2sccn2c1C=C1C(=O)Nc2ccc(F)cc21 [Compound 37]
IC (TGI) (Leukemia): 52.5 µM | GI50 (full NCI 60 cell panel): 5.01 µM | IC (TGI) (full NCI 60 cell panel): 52.5 µM

COc1ccc2c(c1)C(=Cc1c(OC)nc3sccn13)C(=O)N2 [Compound 38]
concentration that triggered cell death (reduction in cell viability) (HT-29 colon cancer cells [1]): 100 nM | p38MAPK(Thr180/Tyr182) phosphorylation/activation (p38MAPK(Thr180/Tyr182)): slightly decreased | concentration that induced accumulation of cells in the G2/M phase (HT-29 colon cancer cells [3]): 100 nM | JNK(Thr183/Tyr185) phosphorylation/activation (JNK(Thr183/Tyr185)): slightly decreased | mTOR(Ser2448) phosphorylation (mTOR(Ser2448)): no significant effect | activity of effector caspases (DEVDase activity) [4]: significantly increased | GI50 (full NCI 60 cell panel): 0.07 µM | IC (TGI) (full NCI 60 cell panel): 19.1 µM | AMPK(Thr172) phosphorylation (AMPK(Thr172)): only slightly inhibited | ERK1/2(Thr202/Tyr204) phosphorylation/activation (ERK1/2(Thr202/Tyr204)): slightly decreased | Akt(Ser473) phosphorylation (Akt(Ser473)): strongly reduced; also recorded: selectively and strongly inhibited

COc1ccc2c(c1)C(=Cc1c(OC)nc3sccn13)C(=O)N2C [Compound 39]
IC (TGI) (Leukemia): 4.9 µM | GI50 (full NCI 60 cell panel): 0.54 µM | IC (TGI) (full NCI 60 cell panel): 34.7 µM

COc1nc2sccn2c1/C=C1/C(=O)N(C)c2ccccc21 [Compound 40]
IC (TGI) (Ovarian): 72.4 µM | GI50 (full NCI 60 cell panel): 6.31 µM | IC (TGI) (full NCI 60 cell panel): 72.4 µM

CC[C@]1(O)C[C@H]2CN(CCc3c([nH]c4ccccc34)[C@@](C(=O)OC)(c3cc4c(cc3OC)N(C=O)[C@H]3[C@@](O)(C(=O)OC)[C@H](OC(C)=O)[C@]5(CC)C=CCN6CC[C@]43[C@@H]65)C2)C1 [Vincristine sulfate, reference compound]
IC (TGI) (Breast): 7.94 µM | IC (TGI) (CNS): 6.31 µM | GI50 (Colon): 0.1 µM | IC (TGI) (NSCLC): 15.8 µM | IC (TGI) (Ovarian): 19.9 µM | IC (TGI) (Renal): 19.9 µM | IC (TGI) (Leukemia): 15.8 µM | GI50 (full NCI 60 cell panel): 0.2 µM | IC (TGI) (full NCI 60 cell panel): 10 µM | IC (TGI) (Melanoma): 7.94 µM | IC (TGI) (Prostate): 6.31 µM

Source: article PMC3297693 (Journal of Medicinal Chemistry, 2012)
